Reference: ChEMBL document CHEMBL3351900, “Conjugation of a nonspecific antiviral sapogenin with a specific HIV fusion inhibitor: a promising strategy for discovering new antiviral therapeutics” (J Med Chem, 2014)
Square brackets hold non-standard residues; d marks the D form. Peptide text beside a SMILES is read from it. * marks the point of attachment. X1 = C=CCOC(=O)[C@]12CC[C@@H](C(=C)C)[C@@H]1[C@H]1CC[C@@H]3[C@@]4(C)CC[C@H](OC(=O)CCc5cn(CC(=O)*)nn5)C(C)(C)[C@@H]4CC[C@@]3(C)[C@]1(C)CC2; X9 = C=CCOC(=O)[C@]12CC[C@@H](C)[C@H](C)[C@H]1C1=CC[C@@H]3[C@@]4(C)CC[C@H](OC(=O)CCc5cn(CC(=O)*)nn5)C(C)(C)[C@@H]4CC[C@@]3(C)[C@]1(C)CC2; X3 = C=C(C)[C@@H]1CC[C@]2(C(=O)O)CC[C@]3(C)[C@H](CC[C@@H]4[C@@]5(C)CC[C@H](OC(=O)CCc6cn(CC(=O)*)nn6)C(C)(C)[C@@H]5CC[C@]43C)[C@@H]12; X5 = C=C(C)[C@@H]1CC[C@]2(C(=O)OCc3cn(CC(=O)*)nn3)CC[C@]3(C)[C@H](CC[C@@H]4[C@@]5(C)CC[C@H](OC(C)=O)C(C)(C)[C@@H]5CC[C@]43C)[C@@H]12; X4 = C=C(C)[C@@H]1CC[C@]2(C(=O)OCc3cn(CC(=O)*)nn3)CC[C@]3(C)[C@H](CC[C@@H]4[C@@]5(C)CC[C@H](O)C(C)(C)[C@@H]5CC[C@]43C)[C@@H]12; βAla = NCCC(=O)O

Tests used:
[1] = tested on: Human immunodeficiency virus 1; assay: Antiviral activity against HIV1 3B infected in human MT2 cells assessed as inhibition of viral p24 antigen production by ELISA; format: functional, organism-based; settings: Human immunodeficiency virus 1, 3B
Summary of the method: (§1)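 MT-2 cells (1 × 10⁴) infected with 100 TCID₅₀ virus with or without peptides at graded concentrations. Culture supernatants collected on day 4 postinfection; p24 antigen quantified by ELISA. Percent inhibition and EC₅₀ calculated; tested in triplicate, mean ± standard deviation.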

[2] = Cytotoxicity against human MT2 cells after 4 days by XTT assay; format: cell-based
Summary of the method: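 MT-2 cells (5 × 10⁵/mL) mixed with equal volumes of graded conjugate concentrations and held at 37 °C for 4 days. XTT (1 mg/mL) with 0.02 μM phenazine methosulfate added for 4 h, then A450 read. CC50 calculated from the dose–response.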

[3] = tested on: Human immunodeficiency virus 1; assay: Antiviral activity against HIV1 BaL infected in human […] cells assessed as inhibition of viral replication; format: functional, organism-based; settings: Human immunodeficiency virus 1, BaL; summary of the method: as §1
[4] = Selectivity index, ratio of CC50 for human MT2 cells to EC50 for HIV1 3B infected in human MT2 cells; format: toxicity, cell-based; settings: read-out: Ratio CC50/EC50

Work on C=C(C)[C@@H]1CC[C@]2(C(=O)O)CC[C@]3(C)[C@H](CC[C@@H]4[C@@]5(C)CC[C@H](OC(=O)CCc6cn(CC(=O)NCCCC[C@H](NC(=O)CCNC(=O)[C@H](CC(C)C)NC(=O)[C@H](CC(C)C)NC(=O)[C@H](CCC(=O)O)NC(=O)[C@H](CCC(N)=O)NC(=O)[C@H](CCC(=O)O)NC(=O)[C@H](CC(N)=O)NC(=O)[C@H](CCCCN)NC(=O)[C@H](CCC(=O)O)NC(=O)[C@H](CCC(N)=O)NC(=O)[C@H](CCC(N)=O)NC(=O)[C@H](CC(N)=O)NC(=O)[C@H](CCC(N)=O)NC(=O)[C@H](CO)NC(=O)[C@H](CCC(=O)O)NC(=O)[C@H](CCC(=O)O)NC(=O)[C@@H](NC(=O)[C@H](CC(C)C)NC(=O)[C@H](CO)NC(=O)[C@H](Cc7cnc[nH]7)NC(=O)[C@@H](NC(=O)[C@H](CC(C)C)NC(=O)[C@H](CO)NC(=O)[C@@H](NC(=O)[C@H](Cc7ccc(O)cc7)NC(=O)[C@H](CC(N)=O)NC(=O)[C@H](CC(N)=O)NC(C)=O)[C@@H](C)O)[C@@H](C)CC)[C@@H](C)CC)C(N)=O)nn6)C(C)(C)[C@@H]5CC[C@]43C)[C@@H]12 (Ac-NNYTSLIHSLIEESQNQQEKNEQELL[βAla]K(X3)-NH2) yielded an EC50 [1] of 61.6 nM, a CC50 at 96 h [2] greater than 25000 nM and an EC50 [3] of 83.1 nM. For the same molecule, the selectivity ratio [4] was greater than 406.
Work on C=C(C)[C@@H]1CC[C@]2(C(=O)OCc3cn(CC(=O)NCCCC[C@H](NC(=O)CCNC(=O)[C@H](CC(C)C)NC(=O)[C@H](CC(C)C)NC(=O)[C@H](CCC(=O)O)NC(=O)[C@H](CCC(N)=O)NC(=O)[C@H](CCC(=O)O)NC(=O)[C@H](CC(N)=O)NC(=O)[C@H](CCCCN)NC(=O)[C@H](CCC(=O)O)NC(=O)[C@H](CCC(N)=O)NC(=O)[C@H](CCC(N)=O)NC(=O)[C@H](CC(N)=O)NC(=O)[C@H](CCC(N)=O)NC(=O)[C@H](CO)NC(=O)[C@H](CCC(=O)O)NC(=O)[C@H](CCC(=O)O)NC(=O)[C@@H](NC(=O)[C@H](CC(C)C)NC(=O)[C@H](CO)NC(=O)[C@H](Cc4cnc[nH]4)NC(=O)[C@@H](NC(=O)[C@H](CC(C)C)NC(=O)[C@H](CO)NC(=O)[C@@H](NC(=O)[C@H](Cc4ccc(O)cc4)NC(=O)[C@H](CC(N)=O)NC(=O)[C@H](CC(N)=O)NC(C)=O)[C@@H](C)O)[C@@H](C)CC)[C@@H](C)CC)C(N)=O)nn3)CC[C@]3(C)[C@H](CC[C@@H]4[C@@]5(C)CC[C@H](O)C(C)(C)[C@@H]5CC[C@]43C)[C@@H]12 (Ac-NNYTSLIHSLIEESQNQQEKNEQELL[βAla]K(X4)-NH2) yielded an EC50 [1] of 154 nM, a CC50 at 96 h [2] greater than 25000 nM and an EC50 [3] of 135 nM. It also gave a selectivity ratio [4] greater than 50.
For C=C(C)[C@@H]1CC[C@]2(C(=O)OCc3cn(CC(=O)NCCCC[C@H](NC(=O)CCNC(=O)[C@H](CC(C)C)NC(=O)[C@H](CC(C)C)NC(=O)[C@H](CCC(=O)O)NC(=O)[C@H](CCC(N)=O)NC(=O)[C@H](CCC(=O)O)NC(=O)[C@H](CC(N)=O)NC(=O)[C@H](CCCCN)NC(=O)[C@H](CCC(=O)O)NC(=O)[C@H](CCC(N)=O)NC(=O)[C@H](CCC(N)=O)NC(=O)[C@H](CC(N)=O)NC(=O)[C@H](CCC(N)=O)NC(=O)[C@H](CO)NC(=O)[C@H](CCC(=O)O)NC(=O)[C@H](CCC(=O)O)NC(=O)[C@@H](NC(=O)[C@H](CC(C)C)NC(=O)[C@H](CO)NC(=O)[C@H](Cc4cnc[nH]4)NC(=O)[C@@H](NC(=O)[C@H](CC(C)C)NC(=O)[C@H](CO)NC(=O)[C@@H](NC(=O)[C@H](Cc4ccc(O)cc4)NC(=O)[C@H](CC(N)=O)NC(=O)[C@H](CC(N)=O)NC(C)=O)[C@@H](C)O)[C@@H](C)CC)[C@@H](C)CC)C(N)=O)nn3)CC[C@]3(C)[C@H](CC[C@@H]4[C@@]5(C)CC[C@H](OC(C)=O)C(C)(C)[C@@H]5CC[C@]43C)[C@@H]12 (Ac-NNYTSLIHSLIEESQNQQEKNEQELL[βAla]K(X5)-NH2), the EC50 [1] was 41.4 nM, the CC50 at 96 h [2] was greater than 25000 nM and the EC50 [3] was 20.8 nM. It also gave a selectivity ratio [4] greater than 603.
Molecule C=CCOC(=O)[C@]12CC[C@@H](C)[C@H](C)[C@H]1C1=CC[C@@H]3[C@@]4(C)CC[C@H](OC(=O)CCc5cn(CC(=O)NCCCC[C@H](NC(=O)CCNC(=O)[C@H](CC(C)C)NC(=O)[C@H](CC(C)C)NC(=O)[C@H](CCC(=O)O)NC(=O)[C@H](CCC(N)=O)NC(=O)[C@H](CCC(=O)O)NC(=O)[C@H](CC(N)=O)NC(=O)[C@H](CCCCN)NC(=O)[C@H](CCC(=O)O)NC(=O)[C@H](CCC(N)=O)NC(=O)[C@H](CCC(N)=O)NC(=O)[C@H](CC(N)=O)NC(=O)[C@H](CCC(N)=O)NC(=O)[C@H](CO)NC(=O)[C@H](CCC(=O)O)NC(=O)[C@H](CCC(=O)O)NC(=O)[C@@H](NC(=O)[C@H](CC(C)C)NC(=O)[C@H](CO)NC(=O)[C@H](Cc6cnc[nH]6)NC(=O)[C@@H](NC(=O)[C@H](CC(C)C)NC(=O)[C@H](CO)NC(=O)[C@@H](NC(=O)[C@H](Cc6ccc(O)cc6)NC(=O)[C@H](CC(N)=O)NC(=O)[C@H](CC(N)=O)NC(C)=O)[C@@H](C)O)[C@@H](C)CC)[C@@H](C)CC)C(N)=O)nn5)C(C)(C)[C@@H]4CC[C@@]3(C)[C@]1(C)CC2 (Ac-NNYTSLIHSLIEESQNQQEKNEQELL[βAla]K(X9)-NH2) has an EC50 [1] of 2.18 nM, a CC50 at 96 h [2] of 7920 nM and an EC50 [3] of 2.51 nM. The selectivity ratio [4] was 3630.
For C=CCOC(=O)[C@]12CC[C@@H](C(=C)C)[C@@H]1[C@H]1CC[C@@H]3[C@@]4(C)CC[C@H](OC(=O)CCc5cn(CC(=O)NCCC(=O)N[C@@H](CC(N)=O)C(=O)N[C@@H](CC(N)=O)C(=O)N[C@@H](Cc6ccc(O)cc6)C(=O)N[C@H](C(=O)N[C@@H](CO)C(=O)N[C@@H](CC(C)C)C(=O)N[C@H](C(=O)N[C@@H](Cc6cnc[nH]6)C(=O)N[C@@H](CO)C(=O)N[C@@H](CC(C)C)C(=O)N[C@H](C(=O)N[C@@H](CCC(=O)O)C(=O)N[C@@H](CCC(=O)O)C(=O)N[C@@H](CO)C(=O)N[C@@H](CCC(N)=O)C(=O)N[C@@H](CC(N)=O)C(=O)N[C@@H](CCC(N)=O)C(=O)N[C@@H](CCC(N)=O)C(=O)N[C@@H](CCC(=O)O)C(=O)N[C@@H](CCCCN)C(=O)N[C@@H](CC(N)=O)C(=O)N[C@@H](CCC(=O)O)C(=O)N[C@@H](CCC(N)=O)C(=O)N[C@@H](CCC(=O)O)C(=O)N[C@@H](CC(C)C)C(=O)N[C@@H](CC(C)C)C(N)=O)[C@@H](C)CC)[C@@H](C)CC)[C@@H](C)O)nn5)C(C)(C)[C@@H]4CC[C@@]3(C)[C@]1(C)CC2 ({X1-βAla}-NNYTSLIHSLIEESQNQQEKNEQELL-NH2), the EC50 [1] was 242 nM, the CC50 at 96 h [2] was greater than 25000 nM and the EC50 [3] was 519 nM. It also gave a selectivity ratio [4] greater than 103.
Work on C=C(C)[C@@H]1CC[C@]2(C(=O)OCc3cn(CC(=O)NCCC(=O)N[C@@H](CC(N)=O)C(=O)N[C@@H](CC(N)=O)C(=O)N[C@@H](Cc4ccc(O)cc4)C(=O)N[C@H](C(=O)N[C@@H](CO)C(=O)N[C@@H](CC(C)C)C(=O)N[C@H](C(=O)N[C@@H](Cc4cnc[nH]4)C(=O)N[C@@H](CO)C(=O)N[C@@H](CC(C)C)C(=O)N[C@H](C(=O)N[C@@H](CCC(=O)O)C(=O)N[C@@H](CCC(=O)O)C(=O)N[C@@H](CO)C(=O)N[C@@H](CCC(N)=O)C(=O)N[C@@H](CC(N)=O)C(=O)N[C@@H](CCC(N)=O)C(=O)N[C@@H](CCC(N)=O)C(=O)N[C@@H](CCC(=O)O)C(=O)N[C@@H](CCCCN)C(=O)N[C@@H](CC(N)=O)C(=O)N[C@@H](CCC(=O)O)C(=O)N[C@@H](CCC(N)=O)C(=O)N[C@@H](CCC(=O)O)C(=O)N[C@@H](CC(C)C)C(=O)N[C@@H](CC(C)C)C(N)=O)[C@@H](C)CC)[C@@H](C)CC)[C@@H](C)O)nn3)CC[C@]3(C)[C@H](CC[C@@H]4[C@@]5(C)CC[C@H](O)C(C)(C)[C@@H]5CC[C@]43C)[C@@H]12 ({X4-βAla}-NNYTSLIHSLIEESQNQQEKNEQELL-NH2) yielded an EC50 [1] of 475 nM, a CC50 at 96 h [2] greater than 25000 nM and an EC50 [3] of 456 nM. The selectivity ratio [4] was greater than 52.
C=C(C)[C@@H]1CC[C@]2(C(=O)OCc3cn(CC(=O)NCCC(=O)N[C@@H](CC(N)=O)C(=O)N[C@@H](CC(N)=O)C(=O)N[C@@H](Cc4ccc(O)cc4)C(=O)N[C@H](C(=O)N[C@@H](CO)C(=O)N[C@@H](CC(C)C)C(=O)N[C@H](C(=O)N[C@@H](Cc4cnc[nH]4)C(=O)N[C@@H](CO)C(=O)N[C@@H](CC(C)C)C(=O)N[C@H](C(=O)N[C@@H](CCC(=O)O)C(=O)N[C@@H](CCC(=O)O)C(=O)N[C@@H](CO)C(=O)N[C@@H](CCC(N)=O)C(=O)N[C@@H](CC(N)=O)C(=O)N[C@@H](CCC(N)=O)C(=O)N[C@@H](CCC(N)=O)C(=O)N[C@@H](CCC(=O)O)C(=O)N[C@@H](CCCCN)C(=O)N[C@@H](CC(N)=O)C(=O)N[C@@H](CCC(=O)O)C(=O)N[C@@H](CCC(N)=O)C(=O)N[C@@H](CCC(=O)O)C(=O)N[C@@H](CC(C)C)C(=O)N[C@@H](CC(C)C)C(N)=O)[C@@H](C)CC)[C@@H](C)CC)[C@@H](C)O)nn3)CC[C@]3(C)[C@H](CC[C@@H]4[C@@]5(C)CC[C@H](OC(C)=O)C(C)(C)[C@@H]5CC[C@]43C)[C@@H]12 ({X5-βAla}-NNYTSLIHSLIEESQNQQEKNEQELL-NH2) showed an EC50 [1] of 501 nM, a CC50 at 96 h [2] greater than 25000 nM and an EC50 [3] of 99 nM. It also gave a selectivity ratio [4] greater than 52.
